Data on 14 molecules can be found in PubChem BioAssay.

Activity calls are given as the source filed them.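 The calls were made as follows, unless noted: active = visually confirmed hit in the image check and inhibition above 20%; inconclusive = visually confirmed hit but inhibition not above 20%; inactive = no visual hit in the image check.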

Assay [1] in a line: inhibitors of TNFa-induced NFkB p65 translocation, primary screen, imaging, HUVEC, MLSMR starter and 10KST1 sets (AID 438;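 active = inhibition above 20% together with a positive visual image hit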;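 also: compound added about 3h40 before a 20 min TNFalpha stimulation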;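 as to inhibition: signal is the nuclear over cytoplasmic p65 intensity ratio per well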). Conditions: HUVEC TNFa-induced p65 nuclear translocation; cell count: measured here: nuclei count (cytotoxicity indicator), at 2.08 µM; inhibition: at 2 µM, stronger effect = higher value, 0% TNFa-plus-vehicle, 100% no-TNFa wells.
Assay [2] can be described thus: inhibitors of mutant huntingtin aggregation, primary screen, imaging, exon1htt(103Q)mCFP cells, high-content imaging (AID 483;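 active = visual image review flags a hit and inhibition of aggregation exceeds 20%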;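 also: compound exposure lasted 3 days before fixation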;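 as to nuclei count: percent of the per-plate median nuclei count of sample wells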). Conditions: exon1htt(103Q)mCFP cell line, aggregate imaging, at 2 µM; inhibition of aggregation: stronger effect = higher value; nuclei count: measured here: cell count, toxicity.
Assay [3] can be described thus: inhibitors of E-selectin induction by TNFa, primary screen, imaging, HUVEC, immunofluorescence, MLSMR starter and 10KST1 sets (AID 487).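 As to inhibition: signal is fraction of cell area covered by stained E-selectin grains.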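 As to nuclei count: 100% = median nuclei count of all wells on the same plate.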 Conditions: HUVEC TNFalpha-induced E-selectin immunofluorescence imaging, at 2 µM; inhibition: stronger effect = higher value; nuclei count: measured here: cell number, toxicity.
Assay [4] addresses Voltage-gated potassium channel subunit beta-2 (Rattus norvegicus) (UniProt P62483). The assay is described as follows: KvBeta enzyme negative modulators, primary screen, biochemical, NADPH fluorescence (AID 622;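 active = fluorescence slope higher than the sample average by over 3 SD, cut at about -0.22 in these data, passing the limit was not always enough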;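 also: slope of raw intensity against log time taken from 70 to 1610 s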). Conditions: recombinant KvBeta, 4-cyanobenzaldehyde reduction, at 10 µM, stronger effect = higher value.
Assay [5] shares this target. The assay is described as follows: KvBeta positive modulators, primary screen, biochemical, NADPH fluorescence (AID 623;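 active = NADPH fluorescence slope more negative than the mean of all samples by about 3 SD, 99.7% confidence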;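 also: fluorescence intensity change per second fitted from 20 to 320 s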). Conditions: Recombinant KvBeta, NADPH fluorescence decrease slope, 10 min; at 10 µM; stronger effect = lower value.
Assay [6] concerns the target Muscarinic acetylcholine receptor M4 (Homo sapiens) (UniProt P08173). The assay is described as follows: compounds altering M4/GIRK thallium flux, either direction, primary screen, M4 allosteric agonist project, cell-based, HEK293 M4/GIRK, BTC-AM (AID 625;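 active = fluorescence slope after compound addition differing from the mean of all tested samples at 99.7% confidence, mostly higher but some lower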;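 also: thallium influx through GIRK channels coupled to M4 in HEK293 cells with BTC-AM dye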). Conditions: at 10 µM, actives lie on both sides. The procedure, abridged: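 System: HEK293 cells with M4 receptor and GIRK channels | Incubation: Cells overnight at 37 °C, BTC-AM loading 1 h, reads 2 min total | Technique: Kinetic BTC-AM fluorescence sampled at 1 Hz, 10 s pre-addition baseline | Measure: Post-addition slope, 15–24 s, of baseline-normalized fluorescence | Control set: Carbachol positive, DMSO negative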

The nature of assay [7]: inhibitors of Sendai virus-induced IRF3 signaling, primary screen, TLR/RLR signaling modifier project, cell-based, Sendai virus stimulus, luciferase, 10K MLSCN set (AID 602276;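 active = inhibition at or above 50% at 10 µM; inactive = inhibition below 50%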;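 also: firefly luciferase from ISG56 promoter only with Renilla not read in this screen; 0% = Sendai virus plus DMSO and 100% = medium plus DMSO without virus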). Conditions: HEK293 RL24 IRF3 luciferase reporter, at 10 µM, stronger effect = higher value.
A short description of assay [8]: inhibitors of poly I:C-induced TLR3 signaling, primary screen, cell-based, poly I:C stimulus, luciferase, 10K MLSCN set (AID 602277;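 active = inhibition of the reporter signal at or above 50%; inactive = inhibition below 50%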). Conditions: HEK293-TLR3 RL24 IRF3 luciferase reporter, at 10 µM, stronger effect = higher value.

Chain of Voltage-gated potassium channel subunit beta-2 (Rattus norvegicus) (P62483 whole entry, looked up): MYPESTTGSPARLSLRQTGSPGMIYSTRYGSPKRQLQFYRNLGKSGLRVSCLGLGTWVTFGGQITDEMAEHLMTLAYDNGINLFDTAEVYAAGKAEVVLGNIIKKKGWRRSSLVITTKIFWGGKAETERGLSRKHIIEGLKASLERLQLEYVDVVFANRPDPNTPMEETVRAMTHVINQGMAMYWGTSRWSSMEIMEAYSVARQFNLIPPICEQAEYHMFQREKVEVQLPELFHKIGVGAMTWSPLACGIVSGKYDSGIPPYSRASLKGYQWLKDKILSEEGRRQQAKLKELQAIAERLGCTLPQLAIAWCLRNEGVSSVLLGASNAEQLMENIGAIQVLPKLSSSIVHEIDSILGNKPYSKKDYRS
Chain of Muscarinic acetylcholine receptor M4 (Homo sapiens) (P08173 whole entry, looked up): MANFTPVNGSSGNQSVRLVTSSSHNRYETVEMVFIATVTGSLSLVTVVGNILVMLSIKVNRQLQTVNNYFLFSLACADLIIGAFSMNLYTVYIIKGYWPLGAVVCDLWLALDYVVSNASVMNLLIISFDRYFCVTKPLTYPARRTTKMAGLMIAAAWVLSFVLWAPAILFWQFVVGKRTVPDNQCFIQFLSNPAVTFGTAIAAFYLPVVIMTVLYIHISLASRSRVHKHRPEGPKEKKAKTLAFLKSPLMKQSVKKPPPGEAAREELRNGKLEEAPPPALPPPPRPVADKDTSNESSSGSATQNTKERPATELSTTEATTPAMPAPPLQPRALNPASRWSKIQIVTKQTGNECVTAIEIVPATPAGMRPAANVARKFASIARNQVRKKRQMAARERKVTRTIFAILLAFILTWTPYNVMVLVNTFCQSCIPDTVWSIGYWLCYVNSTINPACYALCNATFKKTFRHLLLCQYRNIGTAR

On to `CC1(C)CC(=O)c2cc(OCC(=O)NCCCN3CCN(c4ccccc4F)CC3)ccc2O1`, for which the cell count in assay [1] was found to be 398. Moreover, the inhibition was 5.8% (inactive) in assay [1], -156% (inactive) in assay [3], 9.74% (inactive) in assay [7] and 2.15% (inactive) in assay [8]. Moreover, the inhibition of aggregation in assay [2] was -2% (inactive). The nuclei count was found to be 91.6% in assay [2] and 103% in assay [3]. Further, the fluorescence slope in assay [4] was -0.366 (inactive); in assay [6], 0.00645 (inactive). In assay [5], the NADPH fluorescence slope was 3e-05 (inactive).
For the molecule `O=C(CN1C(=O)C2CC=C(Cl)CC2C1=O)Nc1ccc(C(=O)O)cc1` (centres undefined), the cell count in assay [1] worked out at 442. In addition, the inhibition in assay [1] was 3.4% (inactive); in assay [3], -205% (inactive); in assay [7], 19.2% (inactive); in assay [8], 20.6% (inactive). Also, the inhibition of aggregation in assay [2] was 10.1% (inactive). Moreover, the nuclei count in assay [2] amounted to 110%; in assay [3] it was 122%. Also, the fluorescence slope in assay [4] was -0.569 (inactive); in assay [6], 0.00409 (inactive). The NADPH fluorescence slope in assay [5] is -7.9e-05 (inactive).
Turning to `Cn1cc(C(=O)NC2CCCCCCC2)c(=O)c2cc(S(=O)(=O)N3CCCC3)ccc21`, the cell count in assay [1] was found to be 614. Besides, the inhibition in assay [1] is 3.5% (inactive); in assay [3], -3.4% (inactive); in assay [7], 10.2% (inactive); in assay [8], 24.5% (inactive). Moreover, the inhibition of aggregation in assay [2] is 8.6% (inactive). The nuclei count turned out to be 109% in assay [2] and 106% in assay [3]. Besides, the fluorescence slope in assay [4] was -0.319 (inactive); in assay [6], 0.00744 (inactive). The NADPH fluorescence slope in assay [5] was -4.1e-05 (inactive).
Consider `CC(C)NC(=O)CSc1nnc(-c2ccc(C(C)(C)C)cc2)n1C`, for which the cell count in assay [1] is 563. The inhibition in assay [1] was -16% (inactive); in assay [3], 8% (inactive); in assay [7] it was 4.36% (inactive); in assay [8] it was 1.25% (inactive). Further, the inhibition of aggregation in assay [2] was -4.3% (inactive). In addition, the nuclei count in assay [2] was 96.8%; in assay [3], 117%. Also, the fluorescence slope was -0.465 (inactive) in assay [4] and 0.00698 (inactive) in assay [6]. The NADPH fluorescence slope in assay [5] was 5.2e-06 (inactive).
For `CCOc1cc(S(=O)(=O)NCc2ccccn2)c(C)cc1C`, the cell count in assay [1] is 412. Moreover, the inhibition was -15.9% (inactive) in assay [1], -20% (inactive) in assay [3], 8.05% (inactive) in assay [7] and 20.9% (inactive) in assay [8]. Moreover, in assay [2], the inhibition of aggregation is -0.5% (inactive). In addition, the nuclei count in assay [2] was 112%; in assay [3], 68.1%. The fluorescence slope is -0.44 (inactive) in assay [4] and 0.0075 (inactive) in assay [6]. In addition, the NADPH fluorescence slope in assay [5] is -3.9e-05 (inactive).
Consider `COc1ccc(N(CC(=O)NC2CCCC2)C(=O)Cn2nnc(-c3ccc(C)cc3)n2)cc1`, for which the cell count in assay [1] is 465. In addition, the inhibition is -3.9% (inactive) in assay [1], -65.7% (inactive) in assay [3], -14.1% (inactive) in assay [7] and 0.19% (inactive) in assay [8]. The inhibition of aggregation in assay [2] is 8.3% (inactive). Besides, the nuclei count was 90.6% in assay [2] and 106% in assay [3]. Besides, the fluorescence slope in assay [4] was -0.587 (inactive); in assay [6], 0.00452 (inactive). Moreover, the NADPH fluorescence slope in assay [5] is 8e-06 (inactive).
On to `COc1cc(-c2noc(-c3cccc(Cl)c3)n2)cc(OC)c1OC`, for which, in assay [1], the cell count is 778. Besides, the inhibition is -0.6% (inactive) in assay [1], -33.7% (inactive) in assay [3], 6.15% (inactive) in assay [7] and -21.6% (inactive) in assay [8]. Besides, the inhibition of aggregation in assay [2] was -21% (inactive). The nuclei count stood at 103% in assay [2] and 113% in assay [3]. The fluorescence slope in assay [4] was -0.568 (inactive); in assay [6], 0.00623 (inactive). Besides, the NADPH fluorescence slope in assay [5] was 2.5e-05 (inactive).
Regarding `CCC1CCCCN1S(=O)(=O)c1ccc(C(=O)Nc2nnc(-c3cccs3)o2)cc1` (centres undefined), the cell count in assay [1] is 404. The inhibition in assay [1] was 5.3% (inactive); in assay [3], -211% (inactive); in assay [7], 10.8% (inactive); in assay [8], 16.6% (inactive). The inhibition of aggregation in assay [2] is 8.5% (inactive). Moreover, the nuclei count amounted to 97% in assay [2] and 111% in assay [3]. Also, the fluorescence slope in assay [4] was -0.486 (inactive); in assay [6] it was 0.0055 (inactive). In addition, in assay [5], the NADPH fluorescence slope is -0.000271 (inactive).
As for `Cc1cccc(NC(=O)CCn2ccnc2C)c1`, in assay [1], the cell count came out at 628. Further, the inhibition in assay [1] is 1.2% (inactive); in assay [3] it was -65.9% (inactive); in assay [7] it was 10.5% (inactive); in assay [8] it was 8.13% (inactive). The inhibition of aggregation in assay [2] is -6.6% (inactive). Further, the nuclei count in assay [2] worked out at 96.8%; in assay [3], 93%. Also, the fluorescence slope in assay [4] is -0.574 (inactive); in assay [6], 0.00688 (inactive). Further, the NADPH fluorescence slope in assay [5] was -5e-05 (inactive).
Regarding `COc1ccc(C2NC(c3ccc(OC)c(OC)c3OC)C(C)C(=O)C2C)c(OC)c1OC` (centres undefined), the cell count in assay [1] amounted to 663. In addition, the inhibition in assay [1] is -16.3% (inactive); in assay [3] it was -142% (inactive); in assay [7], 14.8% (inactive); in assay [8], 25.4% (inactive). Besides, the inhibition of aggregation in assay [2] is 2.6% (inactive). Moreover, the nuclei count came to 141% in assay [2] and 104% in assay [3]. Besides, the fluorescence slope is -0.474 (inactive) in assay [4] and 0.00551 (inactive) in assay [6]. Besides, the NADPH fluorescence slope in assay [5] was -2.1e-05 (inactive).
As to `Oc1cnc2ccccc2c1CN1CCOCC1`, the cell count in assay [1] is 354. Further, the inhibition is 0.4% (inactive) in assay [1], -45.2% (inactive) in assay [3], 18% (inactive) in assay [7] and 10.3% (inactive) in assay [8]. Further, the inhibition of aggregation in assay [2] was -24.9% (inactive). Further, the results for the nuclei count in assay [2] and in assay [3] were 111% and 80.9%, respectively. Moreover, the fluorescence slope in assay [4] is -0.542 (inactive); in assay [6] it was 0.0061 (inactive). Moreover, in assay [5], the NADPH fluorescence slope was -1.4e-05 (inactive).
Take `O=c1c2nnn(Cc3ccccc3)c2ncn1-c1ccccc1`: the cell count in assay [1] amounted to 522. Also, the inhibition in assay [1] is -8.6% (inactive); in assay [3], 9% (inactive); in assay [7], 14.3% (inactive); in assay [8], 25.9% (inactive). The inhibition of aggregation in assay [2] is 16.2% (inactive). The nuclei count stood at 86.9% in assay [2] and 99% in assay [3]. Besides, the fluorescence slope in assay [4] is -0.411 (inactive); in assay [6], 0.00572 (inactive). Also, the NADPH fluorescence slope in assay [5] was -8.2e-05 (inactive).
As to `Cc1ccc(O)c(NC(=O)COc2cc(C)ccc2C)c1`, the cell count in assay [1] worked out at 431. Moreover, the inhibition in assay [1] is 11.4% (inactive); in assay [3] it was -71.5% (inactive); in assay [7] it was -3.99% (inactive); in assay [8], -13.6% (inactive). Also, the inhibition of aggregation in assay [2] was 3% (inactive). Moreover, the nuclei count was determined as 106% in assay [2] and 115% in assay [3]. Also, the values for the fluorescence slope in assay [4] and in assay [6] were -0.473 (inactive) and 0.00732 (inactive), respectively. In addition, the NADPH fluorescence slope in assay [5] is 4.1e-05 (inactive).
For the molecule `CN1C(=O)CSc2ccc(NC(=O)N3CCN(c4ccccn4)CC3)cc21`, the cell count in assay [1] amounted to 589. Besides, the inhibition is -16.4% (inactive) in assay [1], -57.6% (inactive) in assay [3], -6.76% (inactive) in assay [7] and 21.6% (inactive) in assay [8]. Further, the inhibition of aggregation in assay [2] was -49% (inactive). In addition, the nuclei count in assay [2] worked out at 76.7%; in assay [3] it was 112%. In addition, the fluorescence slope in assay [4] was -0.455 (inactive); in assay [6], 0.00601 (inactive). Moreover, the NADPH fluorescence slope in assay [5] was 8e-05 (inactive).
